What was measured:
[1] = tested on: Erythrocyte; test: Hemolytic activity against CD-1 mouse erythrocytes after 1 hr by spectroscopic method; type: ADME, cell-based
Method in brief: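 CD-1 mouse blood erythrocytes washed three times in PBS pH 7.4 (450g, 5 min), resuspended to OD700 1.5, kept on ice. Suspension mixed 9:1 with test solution at various concentrations, 37 °C for 1 h. Cells pelleted; supernatant hemoglobin read at 570 nm. Expressed as % hemolysis versus control; EC50 reported.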

[2] = tested on: Splenocyte; test: Cytotoxicity against Balb/c mouse splenocytes assessed as reduction in cell viability by MTT assay; type: cell-based
Method in brief: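 BALB/C spleen homogenized in PBS pH 7.4, filtered through nylon voile, washed three times by centrifugation (450g, 5 min), resuspended in PBS at (2−5) × 10^6 cells/mL. Viability measured by standard MTT method; at least triplicate, mean ± SD.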

[3] = tested on: RAW264.7; test: Cytotoxicity against mouse RAW264.7 cells assessed as reduction in cell viability by MTT assay; type: cell-based
Method in brief: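 Macrophages (ATCC) grown in DMEM with 10% FBS at 37 °C, humidified 5% CO2. Viability by standard MTT method; at least triplicate, mean ± SD.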

[4] = tested on: Ehrlich; test: Cytotoxicity against mouse Ehrlich carcinoma cells assessed as reduction in cell viability by MTT assay; type: cell-based
Method in brief: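 Ehrlich ascites carcinoma (tetraploid strain) grown in the peritoneal cavity of 18–20 g CD-1 mice. Cells harvested 7−10 days after inoculation, washed twice in PBS pH 7.4 (450g, 5 min), resuspended in serum-free RPMI-1640 at about (1−2) × 10^6 cells/mL. Standard MTT viability read-out; at least triplicate, mean ± SD.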

[5] = tested on: RAW264.7; test: Induction of ROS generation in mouse RAW264.7 cells at 10 uM after 24 hrs by 2,7-dichlorodihydrofluorescein diacetate staining based fluorescence assay; type: cell-based; settings: raw264.7, 24 h
[6] = tested on: RAW264.7; test: Immunomodulatory activity in mouse RAW264.7 cells assessed as inhibition of LPS-induced ROS level at 10 uM after 24 hrs by 2,7-dichlorodihydrofluorescein diacetate staining based fluorescence assay relative to control; type: functional; settings: RAW264.7, 24 h
Method in brief: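 Macrophages allowed to adhere 2 h at 37 °C, 5% CO2, then exposed to compounds at 10 μM for 24 h. In each experiment compounds were co-incubated with E. coli 055:B5 LPS (1.0 μg/mL). H2DCF-DA added (final 10 μM), 10 min at 37 °C. Fluorescence read at 485/518 nm; at least triplicate, mean ± SD, Student's t test (p < 0.05).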

COC[C@@H](O)[C@@H]1O[C@@H](O[C@@H]2C3=C4C[C@@H](O[C@@H]5O[C@@H]([C@H](O)COC)[C@H](O)[C@H]5O)[C@H]([C@H](C)/C=C/[C@@H](C)C(C)C)[C@@]4(C)CC[C@@H]3[C@@]3(C)CC[C@@H](O)C[C@@H]3[C@@H]2O)[C@H](O)[C@H]1O
Non-Toxic: Activity [1] | Activity [2] | Activity [3] | Activity [4] | Activity [5]

CO[C@@H]1[C@@H](O)[C@H](O[C@@H]2CC3=C4[C@@H](O)[C@@H](O)[C@H]5C[C@H](O)CC[C@]5(C)[C@H]4CC[C@]3(C)[C@H]2[C@H](C)/C=C/[C@@H](C)C(C)C)O[C@H]1[C@H](O)CO
Non-Toxic: Activity [1] | Activity [2] | Activity [3] | Activity [4] | Activity [5]

C=C(CC[C@@H](C)[C@H]1[C@H](O[C@@H]2O[C@@H]([C@H](O)COC)[C@H](O)[C@H]2O)CC2=C3[C@@H](O[C@@H]4O[C@@H]([C@H](O)CO)[C@H](OC)[C@H]4O)[C@@H](O)[C@H]4C[C@H](O)CC[C@]4(C)[C@H]3CC[C@@]21C)C(C)C
Non-Toxic: Activity [1] | Activity [2] | Activity [3] | Activity [4] | Activity [5]

CO[C@@H]1[C@@H](O)[C@H](O[C@@H]2CC3=C4[C@@H](O)[C@@H](O)[C@H]5C[C@H](O)CC[C@]5(C)[C@H]4CC[C@]3(C)[C@H]2[C@H](C)/C=C/[C@@H](C)C(C)C)O[C@H](CO)[C@H]1O
24%: inhibition at 10 µM [6]
Non-Toxic: Activity [1] | Activity [2] | Activity [3] | Activity [4] | Activity [5]

COC[C@@H](O)[C@@H]1O[C@@H](O[C@@H]2CC3=C4[C@@H](O)[C@@H](O)[C@H]5C[C@H](O)CC[C@]5(C)[C@H]4CC[C@]3(C)[C@H]2[C@H](C)/C=C/[C@@H](C)C(C)C)[C@H](O)[C@H]1O
Non-Toxic: Activity [1] | Activity [2] | Activity [3] | Activity [4] | Activity [5]

CO[C@@H]1[C@@H](O)[C@H](O[C@@H]2CC3=C4[C@@H](O)[C@@H](O)[C@H]5C[C@H](O)CC[C@]5(C)[C@H]4CC[C@]3(C)[C@H]2[C@H](C)/C=C/C(C)C)O[C@H](CO)[C@H]1O
Non-Toxic: Activity [1] | Activity [2] | Activity [3] | Activity [4] | Activity [5]

COC[C@@H](O)[C@@H]1O[C@@H](O[C@@H]2C3=C4C[C@@H](O[C@@H]5O[C@H](CO)[C@@H](O)[C@H](OC)[C@H]5O)[C@H]([C@H](C)CCCC(C)C)[C@@]4(C)CC[C@@H]3[C@@]3(C)CC[C@@H](O)C[C@@H]3[C@@H]2O)[C@H](O)[C@H]1O
Non-Toxic: Activity [1] | Activity [2] | Activity [3] | Activity [4] | Activity [5]

COC[C@@H](O)[C@@H]1O[C@@H](O[C@@H]2C3=C4C[C@@H](O[C@@H]5O[C@H](CO)[C@@H](O)[C@H](OC)[C@H]5O)[C@H]([C@H](C)/C=C/CC(C)C)[C@@]4(C)CC[C@@H]3[C@@]3(C)CC[C@@H](O)C[C@@H]3[C@@H]2O)[C@H](O)[C@H]1O
Non-Toxic: Activity [1] | Activity [2] | Activity [3] | Activity [4] | Activity [5]
